Shown are actives, neighbours in structure and some others; about 3.9% of the full set was active somewhere.
TIM10 inh = TIM10 yeast growth inhibition | S. cerevisiae TIM10 strain growth, BacTiter-Glo luminescence, 24 h | inhibition, % at 10 µM | 1.4% of 330,000 active | AID 463195;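 active = inhibition of 40% or more at the single tested concentration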;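 also: wild-type TIM10 isogenic control strain grown at permissive 25 °C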
UPR XBP1 act = adaptive UPR (XBP1) activation; AID 463104; activation, % at 20 µM; CHO-XBP1 luciferase reporter, IRE1-XBP1 UPR activation, luminescence; percent of tunicamycin response, DMSO as zero; 0.33% of 330,000 active;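 active = versus positive control, 20 µM dose yields 30% or more activation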
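incubation = overnight seeding at 37 °C, 6 h compound treatment at 37 °C | assay system = CHO-XBP1 cells stably carrying IRE1-XBP1-driven luciferase reporter | input = 1000 cells per well | detection = luciferase luminescence | dosing = single point, 20 µM final compound, 1% DMSO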
tim10-1 inh = growth inhibitors of tim10-1 mutant yeast; inhibition, % at 20 µM; AID 463190; S. cerevisiae tim10-1 ts strain growth, BacTiter-Glo, 24 h; 2.2% of 330,000 active;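 active = inhibition of at least 40%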;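 also: mutant grown at 25 °C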
UPR CHOP act = apoptotic UPR (CHOP) activation; CHO-CHOP luciferase reporter, luminescence; percent of tunicamycin response over DMSO baseline; activation, % at 10 µM; 0.34% of 330,000 active; AID 449763;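 active = at 10 µM dose, activation of 40% or more, normalized to positive control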
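Test system: CHO CHOP reporter cells. Input: 500 CHO-CHOP cells per well. Medium: F12 with 10% FBS. Technique: luciferase luminescence. Measure: percent activation relative to tunicamycin control. Dosing: 10 µM compound, 0.5% DMSO. Timing: 16-18 h cell attachment, then 6 h compound exposure, 37 °C.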
tim23-1 inh = inhibits growth of tim23-1 mutant yeast | S. cerevisiae tim23-1 growth, BacTiter-Glo luminescence, 24 h | AID 463212 | 1.3% of 330,000 active | inhibition, % at 20 µM;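 active = growth inhibition of the mutant yeast at or above 50%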;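 also: temperature-sensitive mutant grown at 25 °C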
XBP1 UPR conf = adaptive UPR (XBP1) activation, confirmed. shares compounds with UPR XBP1 act. CHO-XBP1 IRE1-XBP1 luciferase reporter, luminescence. activation, % at 20 µM. 63% of 1,000 active;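 active = reporter signal at least 30% of the positive control's activation in two or more of four replicate wells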
A number is an active result; – = inactive; · = not tested or not shown.

SMILES	TIM10 inh	UPR XBP1 act	tim10-1 inh	UPR CHOP act	tim23-1 inh	XBP1 UPR conf
CC1=C(C)CC(C(=O)NCc2c(F)cccc2Cl)C(C(=O)O)C1 (configuration not stated)	–	–	–	–	–	·
COc1ccc(NC(=O)CSc2nc3ccc(Nc4nc(N5CCOCC5)nc(N5CCOCC5)n4)cc3s2)cc1	–	58	–	–	–	31
O=C(c1ccc([N+](=O)[O-])cc1)N1CCN(c2ncccn2)CC1	–	–	–	–	–	·
CCOc1ccc(C(=O)Nc2cc(-c3nc4ccccc4[nH]3)ccc2Cl)cc1[N+](=O)[O-]	–	35	–	–	–	535
COc1ccc(Cn2c(-c3ccccc3C)nc3c(c(=O)c4ccccc4n3C)c2=O)cc1	–	41	–	–	–	–
C=C(C)[C@@H]1CC[C@]2(C(=O)O)CC[C@]3(C)C(CCC4[C@@]5(C)CC[C@H](O)C(C)(C)C5CC[C@]43C)C12 (some centres not stated)	–	40	–	–	–	–
O=S(=O)(c1ccc(Br)cc1)N1CCN(Cc2ccco2)CC1	–	–	–	–	–	·
CCn1c(NCc2cccs2)nc2ccccc21	–	–	–	–	–	·
CC1(C)Cc2c(c(N3CCOCC3)nc3sc4c(NCC5CCCO5)nnnc4c23)CS1 (configuration not stated)	–	33	–	–	–	–
Clc1ccc(-c2nnc3sc(-c4ccc(Br)o4)nn23)c(Cl)c1	–	–	–	–	–	·
Cc1nnc(NC(=O)C2CSC3(C)CCC(=O)N23)s1 (configuration not stated)	–	–	–	–	–	·
Cc1cc(N2CCN(C)CC2)ccc1NC(=O)c1cccc(S(=O)(=O)N2CCc3ccccc3C2)c1	–	34	–	–	–	–
CC(C)N=C(NS(=O)(=O)c1ccccc1)C(Cl)(Cl)Cl	–	45	–	–	–	75
Cc1ccc(S(=O)(=O)NCc2ccc3c(c2)OCO3)cc1C	–	–	–	–	–	·
CN(CCC#N)C(=O)CSc1ncnc2sc(-c3ccccc3)cc12	–	–	–	–	–	·
CNC(=S)NCc1ccc2[nH]c3c(c2c1)CCCC3	–	–	–	–	–	·
CCOc1ccc(N2C(=O)C(=O)/C(=C(/O)c3ccccc3)C2c2ccccc2[N+](=O)[O-])cc1 (configuration not stated)	–	34	–	–	–	–
CCOC(=O)c1nnc(-c2ccc(C)cc2)nc1Sc1cccc(Cl)c1	–	48	–	–	–	46
Cc1cc(C)c(C#N)c(SCC(=O)N2CCCCC2)n1	–	34	–	–	–	–
COc1cc(C(=O)N/N=C/c2coc3ccccc3c2=O)cc(OC)c1OC	–	–	–	–	–	·
Cc1ccccc1-c1nc2cc(Cl)ccc2c(=O)o1	–	49	–	–	–	–
CCc1ccc(NS(=O)(=O)c2ccc(C)c(C(=O)N3CCOCC3)c2)cc1	–	–	–	–	–	·
CCOc1cc(/C=N/NC(=O)Cn2nc([N+](=O)[O-])cc2C)cc(Br)c1OCc1ccccc1C	–	57	–	–	–	80
CN(C)S(=O)(=O)c1ccc(N2CCCC2)c(C(=O)Nc2nc(-c3ccc(F)c(F)c3)cs2)c1	–	–	–	–	–	·
CCOC(=O)c1nnc(-c2ccccc2)nc1Sc1ccccc1Cl	–	38	–	–	–	68
SMILES	TIM10 inh	UPR XBP1 act	tim10-1 inh	UPR CHOP act	tim23-1 inh	XBP1 UPR conf
N#CCCN(NC1=NS(=O)(=O)c2ccccc21)C(=O)c1ccccc1Br	–	–	–	–	–	·
CN(C)S(=O)(=O)c1ccc(N2CCCC2)c(C(=O)Nc2nccs2)c1	–	60	–	–	–	69
COc1ccc(-c2nn(-c3ccccc3)cc2C(=O)N/N=C/c2ccc([N+](=O)[O-])o2)cc1	–	38	–	–	–	–
O=C(/C=C/c1ccc([N+](=O)[O-])cc1)c1cccs1	–	–	–	–	–	·
Cc1nc2cccc(C)n2c(=O)c1Cl	–	38	–	–	–	–
c1ccc(-c2nc(-c3ccccn3)no2)cc1	–	–	–	–	–	·
COc1ccc(NC(=O)c2ccccc2NC(=O)CSc2ccc(Cl)cc2)cc1	–	35	–	–	–	–
